Each block holds one compound with its values, some of them ahead of it.
How the values were obtained:
[1] = system: patients with RA who had had an insufficient response to MTX; settings: cited from earlier work
[2] = Studies 1 and 2, steady‐state plasma PK of filgotinib and its major metabolite; format: in vivo, human; settings: for Tmax of major metabolite, steady state: median (range)
Method in brief: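 RA patients on stable methotrexate took oral test compound or placebo capsules for 4 weeks: 200 mg once daily or 100 mg twice daily (study 1), or 30, 75, 150 or 300 mg once daily (study 2). In a subset (12 and 15 patients), plasma parent and major metabolite were sampled predose and 1, 2, 3, 5 and 8 h after the morning dose, at week 2 or 4. Descriptive statistics were calculated by dose.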

JAK‐1 = settings: cited from earlier work
[3] = cited from earlier work
[4] = after filgotinib 30 mg once daily, study 2, arithmetic mean (coefficient of variation)
[5] = after filgotinib 75 mg once daily, study 2, arithmetic mean
[6] = after filgotinib 100 mg twice daily, study 1, arithmetic mean (coefficient of variation)
[7] = after filgotinib 150 mg once daily, study 2, arithmetic mean (coefficient of variation)
[8] = after filgotinib 200 mg once daily, study 1, arithmetic mean (coefficient of variation)
[9] = after filgotinib 300 mg once daily, study 2, arithmetic mean (coefficient of variation)

SMILES: CC[C@@H]1CN(C(=O)NCC(F)(F)F)C[C@@H]1c1cnc2cnc3[nH]ccc3n12 [ABT‐494]
- effect on natural killer (NK) cells [1]: decreased
- effect on hemoglobin ([1]; middle and higher doses, within 4 weeks): decline in hemoglobin

- dose proportionality of PK ([2]; 30–300 mg range): essentially dose proportional
- AUCtau of major metabolite, steady state [2, 4]: 11.2 (52.2) μg.hour/ml
- Cmax of major metabolite, steady state [2, 4]: 0.582 (48.5) μg/ml
- Tmax of major metabolite, steady state ([2]; after filgotinib 30 mg once daily, study 2): 5 (1–8) hours
- AUCtau of major metabolite, steady state [2, 5]: 26.0 µg·h/mL
- Cmax of major metabolite, steady state [2, 5]: 1.46 µg/mL
- Tmax of major metabolite, steady state ([2]; after filgotinib 75 mg once daily, study 2): 5.5 (3–8) hours
- AUCtau of major metabolite, steady state [2, 6]: 33.1 (26.3) μg.hour/ml
- Cmax of major metabolite, steady state [2, 6]: 3.18 (25.0) μg/ml
- Tmax of major metabolite, steady state ([2]; after filgotinib 100 mg twice daily, study 1): 2 (0–5) hours
- AUCtau of major metabolite, steady state [2, 7]: 75.9 (31.0) μg.hour/ml
- Cmax of major metabolite, steady state [2, 7]: 3.79 (26.5) μg/ml
- Tmax of major metabolite, steady state ([2]; after filgotinib 150 mg once daily, study 2): 3 (2–5) hours
- AUCtau of major metabolite, steady state [2, 8]: 71.8 (31.3) μg.hour/ml
- Cmax of major metabolite, steady state [2, 8]: 3.77 (23.6) μg/ml
- Tmax of major metabolite, steady state ([2]; after filgotinib 200 mg once daily, study 1): 3 (1–5) hours
- AUCtau of major metabolite, steady state [2, 9]: 93.9 (20.4) μg.hour/ml
- Cmax of major metabolite, steady state [2, 9]: 4.62 (9.98) μg/ml
- Tmax of major metabolite, steady state ([2]; after filgotinib 300 mg once daily, study 2): 3 (3–8) hours
- time of dosing to attain steady state ([2]; in vivo): ≤ 4 days
- exposure to major metabolite, higher than exposure to parent filgotinib ([2]; steady state, 75–300 mg dose range): 13 fold
SMILES: Nc1nc2cccc(-c3ccc(CN4CCS(=O)(=O)CC4)cc3)n2n1 [major metabolite]
- JAK‐1 inhibition potency of metabolite, lower than filgotinib (JAK‐1): ~10 fold
- half‐life [3]: ~24 h
- overall exposure of metabolite, higher than that of filgotinib ([3]; in humans): ~15 fold

Source: article PMC5656813 (Arthritis & Rheumatology (Hoboken, N.j.), 2017)
